Calls of active or inactive are those of the source. The calls are words filed in the database; no cut-off is given here.
Assays:
[1] = target: Serine/threonine-protein kinase DCLK2 (Homo sapiens, UniProt Q8N568); experiment: Binding affinity to DCAMKL2 (unknown origin) assessed as dissociation constant by ATP-competition binding assay
[2] = target: Mitogen-activated protein kinase 14 (Homo sapiens, UniProt Q16539); experiment: Inhibition of p38a in human HeLa cells lysate at 2 uM pre incubated for 15 mins followed by ATP acyl phosphate probe addition and measured after 10 mins by LC-MS/MS analysis relative to control; assay type: subcellular; settings: time 25.0 min
[3] = target: Cyclin-dependent kinase 10 (Homo sapiens, UniProt Q15131); experiment: Inhibition of CDK10 in human HeLa cells lysate pre incubated for 15 mins followed by ATP acyl phosphate probe addition and measured after 10 mins by LC-MS/MS analysis; assay type: subcellular
In short: (§1)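 KiNativ profiling in HeLa lysate (5 mg/mL total protein). Lysate incubated 15 min with inhibitor at 50, 10, 2, 0.8 or 0 μM. ATP or ADP acylphosphate probe then added (5 μM final) and reacted 10 min. Reaction stopped with urea and analysed by targeted MS, using up to four fragment ions per kinase peptide-probe conjugate. % inhibition taken against untreated lysate. Run in duplicate.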

[4] = target: Serine/threonine-protein kinase MARK2 (Homo sapiens, UniProt Q7KZI7); experiment: Inhibition of MARK2 in human HeLa cells lysate pre incubated for 15 mins followed by ADP acyl phosphate probe addition and measured after 10 mins by LC-MS/MS analysis; assay type: subcellular
[5] = Toxicity in C57Bl/6 mouse assessed as effect on albumin level at 50 mg/kg, ip for 14 days (reference value: 3 g/dl); assay type: organism-based; settings: in vivo, 336 h, time 14 day
[6] = target: Mixed lineage kinase domain-like protein (Homo sapiens, UniProt Q8NB16); experiment: Inhibition of MLKL in human HeLa cells lysate pre incubated for 15 mins followed by ATP acyl phosphate probe addition and measured after 10 mins by LC-MS/MS analysis; assay type: subcellular
Insulin receptor = Insulin receptor (Homo sapiens, UniProt P06213); experiment: Inhibition of INSR in human HeLa cells lysate at 50 uM pre incubated for 15 mins followed by ADP acyl phosphate probe addition and measured after 10 mins by LC-MS/MS analysis relative to control; assay type: subcellular; settings: time 25.0 min
[7] = target: T1, Non-receptor tyrosine-protein kinase TNK1 (Homo sapiens) (UniProt Q13470); experiment: Inhibition of recombinant TNK1 (unknown origin) expressed in HEK293 cells at 0.08 to 10 uM incubated for 15 mins in presence of 32P-gamma-ATP; assay type: cell-based; settings: dose 0.08-10 µM
T1 sequence (whole entry): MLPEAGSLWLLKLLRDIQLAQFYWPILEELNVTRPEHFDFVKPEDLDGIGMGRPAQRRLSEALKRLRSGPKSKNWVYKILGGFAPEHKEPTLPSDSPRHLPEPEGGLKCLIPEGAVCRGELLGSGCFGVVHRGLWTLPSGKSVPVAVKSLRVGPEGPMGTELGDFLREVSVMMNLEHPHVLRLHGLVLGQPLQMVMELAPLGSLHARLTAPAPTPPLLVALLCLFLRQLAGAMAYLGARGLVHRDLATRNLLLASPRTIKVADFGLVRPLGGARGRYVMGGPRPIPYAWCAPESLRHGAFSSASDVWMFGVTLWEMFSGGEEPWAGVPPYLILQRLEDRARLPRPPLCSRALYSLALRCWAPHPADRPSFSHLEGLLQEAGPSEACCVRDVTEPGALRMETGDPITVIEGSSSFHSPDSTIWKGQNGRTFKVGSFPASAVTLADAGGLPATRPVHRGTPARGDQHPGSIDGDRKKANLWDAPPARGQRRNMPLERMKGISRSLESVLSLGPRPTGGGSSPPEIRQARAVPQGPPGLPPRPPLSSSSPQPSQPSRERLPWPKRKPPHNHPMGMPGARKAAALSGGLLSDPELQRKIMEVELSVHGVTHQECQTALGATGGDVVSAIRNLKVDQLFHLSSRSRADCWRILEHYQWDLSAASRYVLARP

[8] = target: Cyclin-dependent kinase 2 (Homo sapiens, UniProt P24941); experiment: Inhibition of CDK2 K1 site in human HeLa cells lysate pre incubated for 15 mins followed by ATP acyl phosphate probe addition and measured after 10 mins by LC-MS/MS analysis; assay type: subcellular; in short: as §1
[9] = target: Serine/threonine-protein kinase 3 (Homo sapiens, UniProt Q13188); experiment: Inhibition of MST2 in human HeLa cells lysate pre incubated for 15 mins followed by ADP acyl phosphate probe addition and measured after 10 mins by LC-MS/MS analysis; assay type: subcellular
[10] = target: Protein kinase C iota type (Homo sapiens) (UniProt P41743); experiment: Inhibition of PKCiota in human HeLa cells lysate at 2 uM pre incubated for 15 mins followed by ADP acyl phosphate probe addition and measured after 10 mins by LC-MS/MS analysis relative to control; assay type: subcellular; settings: time 25.0 min
[11] = target: Dual specificity protein kinase TTK (Homo sapiens) (UniProt P33981); experiment: Inhibition of TTK (unknown origin) assessed as remaining activity at 10 uM by ATP-competition binding assay relative to control
[12] = target: Serine/threonine-protein kinase 16 (Homo sapiens, UniProt O75716); experiment: Inhibition of MPSK1 in human HeLa cells lysate at 50 uM pre incubated for 15 mins followed by ATP acyl phosphate probe addition and measured after 10 mins by LC-MS/MS analysis relative to control; assay type: subcellular; settings: time 25.0 min
[13] = target: T2, Mixed lineage kinase domain-like protein (Homo sapiens) (UniProt Q8NB16); experiment: Inhibition of MLKL in human HeLa cells lysate at 10 uM pre incubated for 15 mins followed by ADP acyl phosphate probe addition and measured after 10 mins by LC-MS/MS analysis relative to control; assay type: subcellular; settings: time 25.0 min
T2 sequence (whole entry): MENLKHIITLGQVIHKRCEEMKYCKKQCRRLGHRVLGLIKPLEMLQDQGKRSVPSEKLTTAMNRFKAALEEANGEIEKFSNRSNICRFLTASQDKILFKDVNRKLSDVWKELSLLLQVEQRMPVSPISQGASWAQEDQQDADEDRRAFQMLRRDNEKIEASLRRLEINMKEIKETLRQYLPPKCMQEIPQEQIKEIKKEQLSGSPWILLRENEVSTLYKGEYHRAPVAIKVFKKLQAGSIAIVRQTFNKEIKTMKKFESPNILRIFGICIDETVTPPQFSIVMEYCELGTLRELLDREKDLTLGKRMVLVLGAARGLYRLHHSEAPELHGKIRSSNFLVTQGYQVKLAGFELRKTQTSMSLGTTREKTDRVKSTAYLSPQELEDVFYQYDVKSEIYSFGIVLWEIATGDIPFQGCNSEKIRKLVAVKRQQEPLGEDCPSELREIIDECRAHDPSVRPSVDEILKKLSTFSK

[14] = target: Phosphatidylinositol 4-kinase beta (Homo sapiens, UniProt Q9UBF8); experiment: Inhibition of PIK4CB in human HeLa cells lysate at 50 uM pre incubated for 15 mins followed by ATP acyl phosphate probe addition and measured after 10 mins by LC-MS/MS analysis relative to control; assay type: subcellular; settings: time 25.0 min
Chain of Phosphatidylinositol 4-kinase beta (Q9UBF8 2-816 limits assumed): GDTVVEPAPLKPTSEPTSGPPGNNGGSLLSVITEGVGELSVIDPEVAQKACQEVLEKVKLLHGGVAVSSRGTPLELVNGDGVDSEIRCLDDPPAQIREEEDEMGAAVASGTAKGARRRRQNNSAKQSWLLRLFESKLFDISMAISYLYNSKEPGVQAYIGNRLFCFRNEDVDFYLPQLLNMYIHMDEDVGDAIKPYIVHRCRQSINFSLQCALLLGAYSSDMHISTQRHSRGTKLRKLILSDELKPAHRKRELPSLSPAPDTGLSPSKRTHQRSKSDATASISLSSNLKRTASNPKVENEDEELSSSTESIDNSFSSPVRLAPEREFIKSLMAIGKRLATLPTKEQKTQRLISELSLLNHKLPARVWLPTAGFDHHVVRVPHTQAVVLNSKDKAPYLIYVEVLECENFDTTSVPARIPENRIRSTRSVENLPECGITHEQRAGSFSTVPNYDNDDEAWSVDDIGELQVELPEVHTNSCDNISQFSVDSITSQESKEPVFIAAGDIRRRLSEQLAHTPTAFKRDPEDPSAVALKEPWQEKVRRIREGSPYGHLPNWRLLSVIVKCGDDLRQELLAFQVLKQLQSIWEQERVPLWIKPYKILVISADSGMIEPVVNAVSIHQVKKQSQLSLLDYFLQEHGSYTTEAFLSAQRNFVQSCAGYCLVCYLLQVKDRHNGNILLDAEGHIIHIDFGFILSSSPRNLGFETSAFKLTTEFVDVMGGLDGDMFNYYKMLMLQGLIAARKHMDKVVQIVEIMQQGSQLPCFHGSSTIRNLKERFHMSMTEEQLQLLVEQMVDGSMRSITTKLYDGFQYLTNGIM

Chain of Serine/threonine-protein kinase 3 (Q13188 whole entry): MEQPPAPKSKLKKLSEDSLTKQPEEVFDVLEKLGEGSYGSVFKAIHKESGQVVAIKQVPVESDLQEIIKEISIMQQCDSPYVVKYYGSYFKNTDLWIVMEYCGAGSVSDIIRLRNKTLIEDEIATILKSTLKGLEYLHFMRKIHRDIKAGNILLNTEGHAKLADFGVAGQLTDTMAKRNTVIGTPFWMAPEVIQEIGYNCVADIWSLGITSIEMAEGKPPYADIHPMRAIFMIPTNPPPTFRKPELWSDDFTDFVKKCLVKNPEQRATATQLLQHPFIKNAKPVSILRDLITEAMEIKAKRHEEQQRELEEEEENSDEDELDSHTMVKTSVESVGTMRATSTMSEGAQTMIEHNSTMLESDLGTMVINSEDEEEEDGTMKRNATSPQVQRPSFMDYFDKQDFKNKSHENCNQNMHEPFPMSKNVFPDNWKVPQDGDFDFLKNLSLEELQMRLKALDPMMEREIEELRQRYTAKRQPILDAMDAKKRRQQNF
Chain of Insulin receptor (P06213 28-758 limits assumed): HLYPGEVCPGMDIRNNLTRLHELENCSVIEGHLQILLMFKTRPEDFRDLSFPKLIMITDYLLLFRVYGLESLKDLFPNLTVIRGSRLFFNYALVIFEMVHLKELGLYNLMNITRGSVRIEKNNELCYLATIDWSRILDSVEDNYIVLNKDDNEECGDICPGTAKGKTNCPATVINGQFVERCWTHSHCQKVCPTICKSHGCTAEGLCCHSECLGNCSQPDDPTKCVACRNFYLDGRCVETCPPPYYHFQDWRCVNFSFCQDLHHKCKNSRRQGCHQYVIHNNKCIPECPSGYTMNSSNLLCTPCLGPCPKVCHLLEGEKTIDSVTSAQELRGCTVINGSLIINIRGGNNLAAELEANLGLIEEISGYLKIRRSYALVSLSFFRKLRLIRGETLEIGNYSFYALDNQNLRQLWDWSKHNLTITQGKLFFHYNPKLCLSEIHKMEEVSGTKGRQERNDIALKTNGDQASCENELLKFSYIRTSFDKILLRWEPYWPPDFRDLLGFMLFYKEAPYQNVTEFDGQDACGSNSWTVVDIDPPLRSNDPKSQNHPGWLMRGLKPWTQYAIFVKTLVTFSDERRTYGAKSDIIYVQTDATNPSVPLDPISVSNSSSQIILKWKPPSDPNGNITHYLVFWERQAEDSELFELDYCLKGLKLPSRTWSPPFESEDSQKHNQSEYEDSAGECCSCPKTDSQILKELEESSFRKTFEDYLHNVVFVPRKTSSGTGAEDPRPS
Chain of Insulin receptor (P06213 763-1382 limits assumed): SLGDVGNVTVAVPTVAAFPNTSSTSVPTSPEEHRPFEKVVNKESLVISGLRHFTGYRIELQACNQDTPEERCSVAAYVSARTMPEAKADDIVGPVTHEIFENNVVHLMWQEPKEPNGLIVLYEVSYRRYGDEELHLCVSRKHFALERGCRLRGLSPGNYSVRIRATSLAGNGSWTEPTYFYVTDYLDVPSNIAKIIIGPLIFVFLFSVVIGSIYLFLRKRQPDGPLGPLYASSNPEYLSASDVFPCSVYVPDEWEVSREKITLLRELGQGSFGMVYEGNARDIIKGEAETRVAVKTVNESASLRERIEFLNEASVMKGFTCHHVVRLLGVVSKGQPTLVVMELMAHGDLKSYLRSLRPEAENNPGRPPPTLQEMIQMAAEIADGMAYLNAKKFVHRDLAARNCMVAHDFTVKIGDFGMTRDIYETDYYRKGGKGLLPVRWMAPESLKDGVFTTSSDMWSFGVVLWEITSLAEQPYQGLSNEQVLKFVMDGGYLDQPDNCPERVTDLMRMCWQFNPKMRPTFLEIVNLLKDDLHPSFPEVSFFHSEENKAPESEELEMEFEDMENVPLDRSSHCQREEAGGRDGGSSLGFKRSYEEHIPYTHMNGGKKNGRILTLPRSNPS
Chain of Dual specificity protein kinase TTK (Homo sapiens) (P33981 whole entry): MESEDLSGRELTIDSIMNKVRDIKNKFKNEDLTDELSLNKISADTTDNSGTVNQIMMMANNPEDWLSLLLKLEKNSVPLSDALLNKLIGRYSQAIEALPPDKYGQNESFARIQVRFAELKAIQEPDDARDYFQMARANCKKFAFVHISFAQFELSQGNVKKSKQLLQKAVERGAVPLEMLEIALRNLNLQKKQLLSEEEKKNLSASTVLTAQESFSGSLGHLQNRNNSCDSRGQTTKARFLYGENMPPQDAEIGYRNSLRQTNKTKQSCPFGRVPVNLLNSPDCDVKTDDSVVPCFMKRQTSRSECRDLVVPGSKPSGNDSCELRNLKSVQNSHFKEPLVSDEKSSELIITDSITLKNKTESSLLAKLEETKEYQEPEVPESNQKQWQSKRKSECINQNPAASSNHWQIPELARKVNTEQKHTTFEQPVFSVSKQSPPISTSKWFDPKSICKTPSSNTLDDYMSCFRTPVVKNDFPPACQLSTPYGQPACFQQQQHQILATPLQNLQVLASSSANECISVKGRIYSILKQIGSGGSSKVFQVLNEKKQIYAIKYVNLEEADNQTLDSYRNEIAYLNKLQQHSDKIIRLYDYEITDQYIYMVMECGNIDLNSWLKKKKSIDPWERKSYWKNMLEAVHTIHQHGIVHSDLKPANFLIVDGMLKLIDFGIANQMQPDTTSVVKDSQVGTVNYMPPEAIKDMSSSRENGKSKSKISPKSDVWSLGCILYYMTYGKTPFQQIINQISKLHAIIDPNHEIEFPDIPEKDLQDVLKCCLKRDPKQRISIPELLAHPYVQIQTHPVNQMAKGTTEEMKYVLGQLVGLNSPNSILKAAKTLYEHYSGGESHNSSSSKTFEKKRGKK
Chain of Protein kinase C iota type (Homo sapiens) (P41743 whole entry): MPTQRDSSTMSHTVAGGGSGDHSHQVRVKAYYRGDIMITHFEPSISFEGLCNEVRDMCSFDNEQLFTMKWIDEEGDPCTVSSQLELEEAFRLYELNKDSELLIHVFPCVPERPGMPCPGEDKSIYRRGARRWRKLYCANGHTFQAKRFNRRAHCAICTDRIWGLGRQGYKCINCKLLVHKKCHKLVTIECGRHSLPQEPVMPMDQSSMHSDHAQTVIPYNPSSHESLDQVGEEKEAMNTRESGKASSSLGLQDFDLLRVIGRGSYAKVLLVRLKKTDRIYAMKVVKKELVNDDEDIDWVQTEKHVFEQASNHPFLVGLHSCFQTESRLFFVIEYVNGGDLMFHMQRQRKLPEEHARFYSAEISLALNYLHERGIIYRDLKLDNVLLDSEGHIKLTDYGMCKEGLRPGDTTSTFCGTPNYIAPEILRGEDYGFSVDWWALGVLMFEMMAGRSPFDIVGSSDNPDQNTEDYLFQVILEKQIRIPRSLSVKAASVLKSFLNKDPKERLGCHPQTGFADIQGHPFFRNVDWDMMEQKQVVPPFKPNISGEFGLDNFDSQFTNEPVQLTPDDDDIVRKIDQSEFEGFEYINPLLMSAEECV
Chain of Serine/threonine-protein kinase DCLK2 (Q8N568 whole entry): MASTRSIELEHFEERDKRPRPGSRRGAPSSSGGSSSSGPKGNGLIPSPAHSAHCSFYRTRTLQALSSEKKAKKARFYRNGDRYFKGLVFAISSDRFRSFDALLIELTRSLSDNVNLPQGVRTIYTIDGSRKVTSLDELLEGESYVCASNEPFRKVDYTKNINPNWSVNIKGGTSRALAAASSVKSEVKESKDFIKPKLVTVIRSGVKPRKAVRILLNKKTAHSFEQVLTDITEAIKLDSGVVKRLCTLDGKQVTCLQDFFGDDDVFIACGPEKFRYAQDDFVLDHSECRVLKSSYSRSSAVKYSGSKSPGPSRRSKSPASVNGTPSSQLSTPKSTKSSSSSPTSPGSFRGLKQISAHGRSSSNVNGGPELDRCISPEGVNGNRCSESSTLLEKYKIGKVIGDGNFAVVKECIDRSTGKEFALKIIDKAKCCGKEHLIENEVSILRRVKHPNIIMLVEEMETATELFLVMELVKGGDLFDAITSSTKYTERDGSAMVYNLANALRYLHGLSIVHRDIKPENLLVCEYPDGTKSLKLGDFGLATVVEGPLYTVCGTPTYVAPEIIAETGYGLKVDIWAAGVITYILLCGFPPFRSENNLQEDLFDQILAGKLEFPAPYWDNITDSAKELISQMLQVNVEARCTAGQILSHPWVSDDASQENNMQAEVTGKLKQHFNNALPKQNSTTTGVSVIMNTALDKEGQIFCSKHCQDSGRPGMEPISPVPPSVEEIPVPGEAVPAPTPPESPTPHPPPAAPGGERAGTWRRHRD

Question: For `CCOc1cc(N2CCC(O)CC2)ccc1Nc1ncc2c(n1)N(C)c1ccccc1C(=O)N2C`, which Kd [1] is on record?
Answer: 0.19 µM

Question: And the inhibition [2]?
Answer: 3.8%

Question: What about the IC50 [3] of the same compound?
Answer: > 50 µM

Question: And the IC50 [4]?
Answer: > 50 µM

Question: And the Activity [5]?
Answer: 3.3 g/dL

Question: What about the IC50 [6] of the same compound?
Answer: > 50 µM

Question: What about the inhibition (Insulin receptor) of the same compound?
Answer: -6.5%

Question: And the inhibition [7]?
Answer: Active

Question: What about the IC50 [8] of the same compound?
Answer: > 50 µM

Question: What about the IC50 [9] of the same compound?
Answer: > 50 µM

Question: What about the inhibition [10] of the same compound?
Answer: 18.9%

Question: And the Activity [11]?
Answer: 19%

Question: What about the inhibition [12] of the same compound?
Answer: -8.9%

Question: What about the inhibition [13] of the same compound?
Answer: 12%

Question: And the inhibition [14]?
Answer: 52.2%

— ChEMBL document CHEMBL5661979, “Pharmacological inhibition of BMK1 suppresses tumor growth through promyelocytic leukemia protein” (Cancer Cell, 2010)
